6 compounds from ChEMBL document CHEMBL1134605, “Cytotoxic responses to aromatic ring and configurational variations in alpha-conidendrin, podophyllotoxin, and sikkimotoxin derivatives” (J Med Chem, 2001) can be followed below.

Test [1] deals with CCRF-CEM. In words: Relative potency compared to cytotoxicity against CCRF-CEM cell line of etoposide. In kind it is functional, Homo sapiens. The gist of the method: (§1)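 Relative potency compares each compound with etoposide, the reference, using IC50s from the same modified tetrazolium dye reduction viability assay. Cells were seeded at 6.7 × 10^4 cells/well in RPMI 1640 with L-glutamine and 10% FBS.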

Test [2] has as its system HL-60. Put plainly: Relative potency compared to cytotoxicity against HL60/S cell line of etoposide. Type of test: functional, Homo sapiens. The gist of the method: as §1
The subject of test [3] is HL-60. Put plainly: Resistance factor was determined using the ratio of (IC50) of drug resistance cells/drug sensitive cells in HL60/ADR cell line. In kind it is functional, Homo sapiens. The gist of the method:
(§2)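 Resistance factor = IC50 in the drug-resistant line (HL60/ADR, which overexpresses MRP, or HL60/Vinc, which overexpresses Pgp) divided by IC50 in the drug-sensitive cells. IC50s came from the tetrazolium dye reduction viability assay, as averages of 2 determinations in a single experiment.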

Test [4] deals with HL-60. In words: Cytotoxicity was assessed using drug-sensitive human leukemic cell line HL60/S. In kind it is functional, cell-based. The gist of the method: (§3)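 Viability was read by a modified tetrazolium dye reduction method. Cells were harvested in logarithmic growth and seeded at 6.7 × 10^4 cells/well. They were grown in RPMI 1640 with L-glutamine and 10% FBS and cultured with the compounds. The IC50 was taken as the read-out.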

The subject of test [5] is CCRF-CEM. In words: Cytotoxicity was assessed using human leukemic cell line CCRF-CEM. In kind it is functional, cell-based. The gist of the method: as §3
The subject of test [6] is HL-60. Put plainly: Resistance factor was determined using the ratio of (IC50) of drug resistance cells/drug sensitive cells in HL60/Vinc cell line. In kind it is functional, Homo sapiens. The gist of the method: as §2
Test [7] has as its system HL-60. In words: Cytotoxicity was assessed using adriamycin-resistant human leukemic cell line HL60/ADR. Type of test: functional, cell-based. The gist of the method: (§4)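 Modified tetrazolium dye reduction viability assay on log-phase cells seeded at 6.7 × 10^4 cells/well in RPMI 1640 with L-glutamine and 10% FBS, cultured with compounds. HL60/ADR overexpresses MRP but not Pgp; HL60/Vinc overexpresses Pgp but not MRP. IC50 values are averages of 2 determinations from a single experiment.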

Test [8] concerns HL-60. Put plainly: Cytotoxicity was assessed using vincristine-resistant human leukemic cell line HL60/Vinc. Type of test: functional, cell-based. The gist of the method: as §4
Test [9] relates to CCRF-CEM. In words: Relative potency in comparison to etoposide. In kind it is functional, Homo sapiens. The gist of the method:
as §1

Setting [10] is: Homo sapiens, HL-60, read-out: IC50.

Values after ≈ are worked out from the molar mass of the structure shown.

As for `COc1ccc([C@@H]2c3cc(OC)c(OC)cc3C[C@H]3COC[C@@H]32)cc1OC`, the Relative potency amounted to 0.03 in the test on CCRF-CEM [1] and 0.01 in the test with HL-60 [2]. Moreover, the figures for the RF in the test on HL-60 [3] and in the test on HL-60 [6] were 0.2 and 0.3, respectively. The 50% inhibitory concentration (IC50) (as a rule, the concentration that inhibits the measured activity by half) with HL-60 [4] (hl-60) was found to be 117.178 µg/mL (≈ 316 µM); in the test on CCRF-CEM [5] it was 38.5 µg/mL (≈ 104 µM); with HL-60 [7] (setting [10]), 23.3 µg/mL (≈ 63 µM); in the test with HL-60 [8] it was 36.1 µg/mL (≈ 97.4 µM).

For the compound `COc1cc([C@@H]2c3cc4c(cc3C[C@H]3COC[C@@H]32)OCO4)cc(OC)c1OC`, the Relative potency in the test with CCRF-CEM [1] amounted to 27; in the test on HL-60 [2] it was 54.8. The values for the RF in the test with HL-60 [3] and in the test on HL-60 [6] were 0.6 and 0.5, respectively. The IC50 with HL-60 [4] (setting [10]) was found to be 0.03 µg/mL (≈ 0.078 µM); in the test on CCRF-CEM [5], 0.043 µg/mL (≈ 0.112 µM); in the test with HL-60 [7] (setting [10]) it was 0.019 µg/mL (≈ 0.0494 µM); with HL-60 [8] it was 0.015 µg/mL (≈ 0.039 µM).

On to `COc1cc([C@H]2c3cc4c(cc3C[C@H]3COC[C@@H]32)OCO4)cc(OC)c1OC`, for which the Relative potency turned out to be 0.14 with CCRF-CEM [1] and 0.23 in the test on HL-60 [2]. Besides, the RF in the test with HL-60 [3] amounted to 0.7; with HL-60 [6], 0.4. Besides, the half-inhibitory concentration (IC50) with HL-60 [4] (setting [10]) stood at 7.09 µg/mL (≈ 18.5 µM); in the test with CCRF-CEM [5] it was 8.15 µg/mL (≈ 21.2 µM); with HL-60 [7] (setting [10]), 4.86 µg/mL (≈ 12.6 µM); with HL-60 [8], 3.06 µg/mL (≈ 7.96 µM).

Regarding `COc1cc([C@@H]2c3cc4c(cc3[C@@H](O[C@@H]3O[C@@H]5CO[C@@H](C)O[C@H]5[C@H](O)[C@H]3O)[C@H]3COC(=O)[C@H]23)OCO4)cc(OC)c1O` [ETOPOSIDE], the Relative potency with CCRF-CEM [9] was found to be 1. Further, the RF with HL-60 [3] is listed as 33; with HL-60 [6] it was 11. Besides, the IC50 in the test with HL-60 [4] (setting [10]) was determined as 1.64 µg/mL (≈ 2.79 µM); in the test with CCRF-CEM [5], 1.15 µg/mL (≈ 1.95 µM); in the test on HL-60 [7] (hl-60), 54.94 µg/mL (≈ 93.3 µM); with HL-60 [8], 18.1 µg/mL (≈ 30.7 µM).

Take `COc1ccc([C@H]2c3cc(OC)c(OC)cc3C[C@H]3COC[C@@H]32)cc1OC`: the Relative potency with CCRF-CEM [1] and in the test with HL-60 [2] was 0.05 throughout. Further, the RF in the test with HL-60 [3] stood at 0.7; in the test with HL-60 [6] it was 0.4. Also, the half-inhibitory concentration (IC50) was 36.3 µg/mL (≈ 97.9 µM) in the test on HL-60 [4] (setting [10]), 21.9 µg/mL (≈ 59 µM) in the test on CCRF-CEM [5], 26.1 µg/mL (≈ 70.3 µM) with HL-60 [7] (setting [10]) and 14.7 µg/mL (≈ 39.8 µM) in the test with HL-60 [8].

In the case of `COc1cc2c(cc1OC)C(c1cc(OC)c(OC)c(OC)c1)[C@H]1COC[C@@H]1C2` (some centres not stated), the Relative potency came out at 2.4 in the test with CCRF-CEM [1] and 3.08 with HL-60 [2]. The values for the RF in the test with HL-60 [3] and with HL-60 [6] were 0.7 and 0.6, respectively. For the same compound, the IC50 in the test with HL-60 [4] (setting [10]) turned out to be 0.533 µg/mL (≈ 1.33 µM); with CCRF-CEM [5] it was 0.47 µg/mL (≈ 1.17 µM); with HL-60 [7] (setting [10]), 0.362 µg/mL (≈ 0.904 µM); with HL-60 [8] it was 0.314 µg/mL (≈ 0.784 µM).
